Our source for the ED50 and Ki values is ChEMBL document CHEMBL1142735, “Discovery of a new series of centrally active tricyclic isoxazoles combining serotonin (5-HT) reuptake inhibition with alpha2-adrenoceptor blocking activity” (J Med Chem, 2005).

In assay [1] the test system is Rattus norvegicus. Nature of the assay: Effective dose for PCA-induced 5-HT depletion was determined by subcutaneous administration. The assay is classed as functional. The settings on record: sc. Put shortly: (§1)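 Male Wiga Wistar rats (200 g, n=6 per condition) dosed sc or po (10 mL/kg). At 4 h, frontal cortex removed and extracted with perchloric acid/metabisulfite; 5-HT measured by HPLC-electrochemical detection against a standard curve with dihydroxybenzylamine internal standard. Effect scaled between pCA+vehicle and vehicle+vehicle controls; ED50 from sigmoidal fit.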

In assay [2] the target is T1, D(4) dopamine receptor (Homo sapiens, UniProt P21917).
T1 sequence (P21917 whole entry): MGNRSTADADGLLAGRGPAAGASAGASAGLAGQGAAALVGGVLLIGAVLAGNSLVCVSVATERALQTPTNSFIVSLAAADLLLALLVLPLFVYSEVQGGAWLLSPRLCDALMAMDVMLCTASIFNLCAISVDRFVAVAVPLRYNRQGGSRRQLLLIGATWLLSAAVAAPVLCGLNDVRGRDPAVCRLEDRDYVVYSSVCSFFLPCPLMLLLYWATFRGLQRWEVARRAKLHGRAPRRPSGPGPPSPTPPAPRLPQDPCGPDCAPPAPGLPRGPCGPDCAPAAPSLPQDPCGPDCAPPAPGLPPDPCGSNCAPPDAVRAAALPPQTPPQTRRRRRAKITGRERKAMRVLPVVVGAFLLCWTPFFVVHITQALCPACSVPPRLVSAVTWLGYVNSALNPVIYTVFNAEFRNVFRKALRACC
Nature of the assay: Inhibition of [3H]spiperone binding to Dopamine receptor D4. In short, it runs like this: (§2)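 Radioligand competition binding on membranes from cell lines carrying the human target, incubated with the labelled ligand under optimized conditions. Separation by filtration, except α1A and D3, which used scintillation proximity assay.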

The subject of assay [3] is Rattus norvegicus. Nature of the assay: Effective dose for PCA-induced 5-HT depletion was determined by oral administration. The assay is classed as functional. Put shortly:
as §1

In assay [4] the target is T2, Adrenergic receptor alpha-1 (Homo sapiens, UniProt P35348+P25100+P35368).
T2 sequence (P35348 whole entry): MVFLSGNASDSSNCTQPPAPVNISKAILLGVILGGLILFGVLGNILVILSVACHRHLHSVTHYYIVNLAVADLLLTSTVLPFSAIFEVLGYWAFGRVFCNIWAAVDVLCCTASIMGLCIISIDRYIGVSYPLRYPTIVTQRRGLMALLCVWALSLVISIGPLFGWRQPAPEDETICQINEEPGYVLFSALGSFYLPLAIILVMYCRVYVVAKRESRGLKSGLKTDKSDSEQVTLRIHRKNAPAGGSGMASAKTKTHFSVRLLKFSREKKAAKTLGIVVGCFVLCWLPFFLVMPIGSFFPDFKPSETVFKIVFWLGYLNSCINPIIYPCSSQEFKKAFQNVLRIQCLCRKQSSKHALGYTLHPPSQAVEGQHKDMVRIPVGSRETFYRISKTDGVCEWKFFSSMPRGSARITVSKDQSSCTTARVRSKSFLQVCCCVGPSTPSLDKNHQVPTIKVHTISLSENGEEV
T2 sequence (P25100 whole entry): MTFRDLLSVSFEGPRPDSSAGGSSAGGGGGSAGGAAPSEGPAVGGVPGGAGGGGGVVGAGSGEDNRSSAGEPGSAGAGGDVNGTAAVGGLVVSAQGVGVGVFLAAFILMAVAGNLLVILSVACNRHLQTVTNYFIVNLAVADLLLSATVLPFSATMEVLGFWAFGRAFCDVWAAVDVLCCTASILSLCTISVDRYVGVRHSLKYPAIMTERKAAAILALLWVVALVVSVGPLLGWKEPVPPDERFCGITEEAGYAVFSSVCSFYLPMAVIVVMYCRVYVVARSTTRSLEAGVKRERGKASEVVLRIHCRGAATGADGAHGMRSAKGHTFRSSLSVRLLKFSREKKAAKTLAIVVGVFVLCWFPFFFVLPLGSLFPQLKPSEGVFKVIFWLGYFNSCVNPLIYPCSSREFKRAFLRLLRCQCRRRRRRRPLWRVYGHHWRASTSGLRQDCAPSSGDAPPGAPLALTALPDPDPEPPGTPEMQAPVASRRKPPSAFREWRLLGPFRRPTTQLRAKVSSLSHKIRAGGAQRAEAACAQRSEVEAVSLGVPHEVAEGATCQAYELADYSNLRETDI
T2 sequence (P35368 whole entry): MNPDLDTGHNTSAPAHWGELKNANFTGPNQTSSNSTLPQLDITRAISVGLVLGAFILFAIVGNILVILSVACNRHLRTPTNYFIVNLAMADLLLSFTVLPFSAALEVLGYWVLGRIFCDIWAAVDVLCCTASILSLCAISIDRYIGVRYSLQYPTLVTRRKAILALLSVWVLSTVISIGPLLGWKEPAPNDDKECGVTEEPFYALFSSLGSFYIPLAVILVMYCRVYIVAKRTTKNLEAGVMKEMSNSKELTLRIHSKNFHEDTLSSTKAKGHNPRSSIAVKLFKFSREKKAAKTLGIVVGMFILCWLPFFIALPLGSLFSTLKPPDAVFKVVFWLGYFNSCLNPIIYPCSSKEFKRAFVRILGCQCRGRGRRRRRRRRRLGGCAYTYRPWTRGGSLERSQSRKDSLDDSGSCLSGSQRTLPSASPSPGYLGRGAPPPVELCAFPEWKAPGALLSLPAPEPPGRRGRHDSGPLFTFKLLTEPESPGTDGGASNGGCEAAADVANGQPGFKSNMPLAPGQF
Kind of assay: Inhibition of [3H]- prazosin binding to alpha-1 adrenergic receptor. The format is protein assay. In short, it runs like this: as §2

The target of assay [5] is Norepinephrine transporter (Rattus norvegicus, UniProt Q9WTR4). Nature of the assay: Inhibition of [3H]-nisoxetine binding to Norepinephrine transporter from rat cortex. In short, it runs like this: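 Radioligand competition on rat cortex membranes, incubated under optimized conditions. Stopped by rapid filtration. Ki by Cheng-Prusoff.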
Chain of Norepinephrine transporter (Q9WTR4 whole entry): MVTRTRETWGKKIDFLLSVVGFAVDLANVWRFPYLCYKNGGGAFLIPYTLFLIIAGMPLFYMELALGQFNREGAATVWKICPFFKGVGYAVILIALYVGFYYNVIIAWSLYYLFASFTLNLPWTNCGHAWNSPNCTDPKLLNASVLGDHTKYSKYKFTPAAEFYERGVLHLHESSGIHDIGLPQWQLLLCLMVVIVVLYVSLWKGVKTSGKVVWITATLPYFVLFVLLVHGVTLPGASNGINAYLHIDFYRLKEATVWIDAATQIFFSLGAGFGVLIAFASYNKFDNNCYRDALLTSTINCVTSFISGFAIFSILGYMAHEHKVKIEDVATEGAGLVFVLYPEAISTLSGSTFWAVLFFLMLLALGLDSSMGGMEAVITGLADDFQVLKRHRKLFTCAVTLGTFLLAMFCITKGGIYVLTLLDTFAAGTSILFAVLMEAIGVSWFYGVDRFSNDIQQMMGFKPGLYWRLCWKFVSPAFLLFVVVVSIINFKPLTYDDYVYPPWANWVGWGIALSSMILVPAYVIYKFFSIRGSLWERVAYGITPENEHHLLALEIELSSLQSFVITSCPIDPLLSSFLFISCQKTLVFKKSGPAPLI
The target in assay [6] is T3, 5-hydroxytryptamine receptor 1A (Homo sapiens, UniProt P08908).
T3 sequence (P08908 whole entry): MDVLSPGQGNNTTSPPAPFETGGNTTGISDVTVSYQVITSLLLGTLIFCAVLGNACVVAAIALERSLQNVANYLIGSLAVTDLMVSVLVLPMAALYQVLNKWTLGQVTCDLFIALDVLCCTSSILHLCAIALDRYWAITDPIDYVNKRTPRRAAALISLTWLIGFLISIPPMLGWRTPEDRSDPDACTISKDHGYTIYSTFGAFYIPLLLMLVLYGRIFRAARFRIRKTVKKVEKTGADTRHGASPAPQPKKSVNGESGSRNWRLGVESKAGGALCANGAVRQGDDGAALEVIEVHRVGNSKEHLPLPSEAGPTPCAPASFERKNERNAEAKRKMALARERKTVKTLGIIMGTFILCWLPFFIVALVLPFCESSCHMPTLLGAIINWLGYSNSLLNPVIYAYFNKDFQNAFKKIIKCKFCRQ
Kind of assay: Inhibition of [3H]8-OH-DPAT binding to 5-hydroxytryptamine 1A receptor. Put shortly:
as §2

Assay [7] deals with Rattus norvegicus. Nature of the assay: Effective dose concentration for antagonism ofpCA-Induced excitation was determined by subcutaneous administration. The format is functional. Particulars: sc. In short, it runs like this:
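Male Wistar rats (200-250 g), fasted overnight, given test compound or solvent sc before challenge. Loss of righting induced by medetomidine 0.10 mg/kg iv; reversal means no loss of righting. Excitation induced by pCA 5 mg/10 mL/kg sc and scored 0-3 over 15 min starting 45 min after pCA; inhibition means score <2.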

`COc1cc2c(cc1OC)C1=NO[C@@H](CN3CCN(C/C(C)=C/c4ccccc4)CC3)[C@@H]1CO2`: the ED50 – broadly, the dose at which the effect has come halfway, by size or by number of responders – in assay [1] turned out to be 0.33 mg/kg; in assay [3], 3.8 mg/kg. The Ki (as a rule, the dissociation constant of the complex between target and ligand, obtained from inhibition or displacement) in assay [2] was over 1000 nM; in assay [4], 380 nM; in assay [5] it was 177 nM; in assay [6] it was 475 nM.
Consider `COc1cc2c(cc1OC)C1=NO[C@@H](CN3CCN(C/C=C(\C)c4ccccc4)CC3)[C@@H]1CO2`, for which the results for the ED50 in assay [1], in assay [3] and in assay [7] were 0.24 mg/kg, 3.5 mg/kg and 0.5 mg/kg, respectively. The Ki was over 1000 nM in assay [2], over 1000 nM in assay [4], 220 nM in assay [5] and over 1000 nM in assay [6].
Take `COc1cc2c(cc1OC)C1=NO[C@@H](CN3CCN(C/C=C/c4ccccc4)CC3)[C@@H]1CO2`: the 50% effective dose (ED50) in assay [1] amounted to 0.17 mg/kg; in assay [3] it was 1.1 mg/kg; in assay [7], 0.39 mg/kg. Further, the Ki in assay [2] was over 1000 nM; in assay [4], over 1000 nM; in assay [5], 132 nM; in assay [6], over 1000 nM.
As for `COc1cc2c(cc1OC)C1=NO[C@@H](CN3CCN(Cc4ccc5ccccc5c4)CC3)[C@@H]1CO2`, the results for the ED50 in assay [1], in assay [3] and in assay [7] were 0.25 mg/kg, 2.6 mg/kg and 0.08 mg/kg, respectively. Besides, the inhibition constant (Ki) in assay [2] was over 1000 nM; in assay [4], over 1000 nM; in assay [5], 33 nM; in assay [6] it was over 1000 nM.
